According to paper PMC2933822 (Chemical research in toxicology, 2010):
pIC50: −log10 of the molar value. “Also recorded” adds a separate entry of the source. Read-outs that look alike come from different tables or passages of the source.

Experiments:
[1] = system: Human HaCaT keratinocytes; experiment: Phototoxicity / dark cytotoxicity, neutral red uptake assay, UVA; type: cell-based; conditions: for pIC50: HaCaT
[2] = system: cisplatin-resistant derivative cell line A2780CIS; experiment: Phototoxicity / dark cytotoxicity, neutral red uptake assay, UVA; type: cell-based, human; conditions: for pIC50: neutral red dye uptake
Procedure, shortened: (§1)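 Cells were kept antibiotic-free in RPMI with 10% FBS at 37 °C in 5% CO2. They were washed in PBS, then given the test compound in EBSS for 1 h at 37 °C. Light plates received 5 J cm−2 UVA (1.77 mW cm−2, λmax 365 nm, below 320 nm filtered); dark plates were sham irradiated in parallel. Read-out was neutral red uptake. IC50 came from non-linear regression, 2-4 experiments in triplicate. The ratio is cisplatin IC50 (same conditions) over complex IC50.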

[3] = system: A2780 human ovarian carcinoma cells; experiment: as above; type: cell-based; conditions: for pIC50: neutral red dye uptake; for IC50 (cisplatin)/IC50(photoPt): A2780, fold difference vs cisplatin under identical conditions
Procedure, shortened: as §1

[4] = system: HaCaT, A2780, A2780CIS; experiment: Photo- and dark cytotoxicity stated in words across the cell lines; type: cell-based, human; conditions: UVA 365 nm irradiation
Procedure, shortened: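 HaCaT keratinocytes (DMEM, 5% FBS, 1% non-essential amino acids) and A2780 or A2780CIS cells (RPMI, 10% FBS) were grown at 37 °C without antibiotics. Cells were PBS-washed, then exposed 1 h at 37 °C to test compound in EBSS. They received 5 J cm−2 UVA (1.77 mW cm−2, λmax 365 nm, <320 nm filtered), with sham-irradiated parallel dark plates. Read-out was neutral red uptake. IC50s came from non-linear regression, 2-4 experiments in triplicate.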

[5] = system: DNA; experiment: Comet assay; type: cell-based, human; conditions: +UVA 5 J cm^−2, then H2O2
[6] = system: A2780 human ovarian carcinoma cells; conditions: cited from earlier work
[7] = system: cisplatin-resistant derivative cell line A2780CIS; conditions: cited from earlier work
[8] = system: a number of cell lines; conditions: photoactivated; cited from earlier work
[9] = system: Human HaCaT keratinocytes; conditions: cited from earlier work
[10] = +365 nm (5 J cm^−2 UVA), 1 h treatment, neutral red dye uptake
[11] = Dark (sham irradiated), neutral red dye uptake

Work on `CN(C)CCCN1c2ccccc2Sc2ccc(Cl)cc21` [CPZ, Chlorpromazine, reference compound] yielded a pIC50 ([1]; Homo sapiens, light or radiation study) of 3.62 and a pIC50 ([1]; Homo sapiens, light or radiation study, 1 h) of 5.05.

With “cis,trans,cis-[Pt(N3)2(OH)2(NH3)(pentylamine)] [Complex 6c]” the pIC50 ([2]; +365 nm (5 J cm^−2 UVA)) was < 3.62, the pIC50 ([2]; Dark (sham irradiated)) was < 3.62 and the pIC50 ([3]; A2780, +365 nm (5 J cm^−2 UVA)) was < 3.62. The pIC50 ([3]; A2780, Dark (sham irradiated)) was < 3.62, the “IC50 (cisplatin)/IC50(photoPt)” value [3] was 0.6 and the pIC50 [1, 10] was 3.65. For the same molecule, the pIC50 [1, 11] was < 3.62.

With “cis,trans,cis-[Pt(N3)2(OH)2(NH3)(propylamine)] [Complex 4c]” the pIC50 ([3]; A2780, +365 nm (5 J cm^−2 UVA)) was 4.03, the pIC50 ([3]; A2780, Dark (sham irradiated)) was < 3.59 and the “IC50 (cisplatin)/IC50(photoPt)” value [3] was 1.6. The pIC50 [1, 10] was 3.69 and the pIC50 [1, 11] was < 3.59.

For “cis,trans,cis-[Pt(N3)2(OH)2(NH3)(pyridine)] [Complex 7c]”, the pIC50 ([2]; +365 nm (5 J cm^−2 UVA)) was 3.96, the pIC50 ([2]; Dark (sham irradiated)) was < 3.61 and the “IC50 (cisplatin)/IC50(photoPt)” value ([2]; fold difference vs cisplatin under identical conditions) was 2.4. For the same molecule, the pIC50 ([3]; A2780, +365 nm (5 J cm^−2 UVA)) was 4.10, the pIC50 ([3]; A2780, Dark (sham irradiated)) was < 3.61 and the “IC50 (cisplatin)/IC50(photoPt)” value [3] was 1.9. The “phototoxicity / photocytotoxicity” value [4] was “the most phototoxic cis compounds investigated”, the “fold less phototoxic than 7t” value ([1]; HaCaT cells, UVA) was “approximately 10 fold” and the pIC50 [1, 10] was 4.00. The pIC50 [1, 11] was < 3.61 and the “inhibition of DNA migration (DNA crosslinking), irradiated samples” value [5] was “more effective at inhibiting DNA migration (at low doses)”.

In the case of “trans,trans,trans-[Pt(N3)2(OH)2(NH3)(py)] [Complex 7t]”, the “IC50 (cisplatin)/IC50(photoPt)” value [6] is listed as 80.0, the “IC50 (cisplatin)/IC50(photoPt)” value [7] is listed as 15.4 and the “phototoxicity / photocytotoxicity” value [4] is listed as “the most phototoxic molecule tested; also recorded: the most phototoxic complex which still maintains dark stability”. The “fold more cytotoxic following irradiation than treatment with cisplatin” value [8] was “up to 90 ×” and the “IC50 (cisplatin)/IC50(photoPt)” value [9] was 21.2.
